Data set [1] concerns C-33-A. Kind of data set: Induction of apoptosis in human C33A cells assessed as viable cells at 4 uM after 24 hrs by Annexin V-FITC/PI double staining based flow cytometric analysis (reference value: 93.3%). It is filed as functional. The note with it: read-out: Activity. A general note: A flow cytometer gives signals particle by particle.
In data set [2] the target is Casein kinase II subunit alpha (Homo sapiens) (UniProt P68400). Kind of data set: Inhibition of CK2alpha in human C33A cells at 2 to 4 uM after 48 hrs by Western blot analysis. It is filed as cell-based. Particulars: C-33-A. The procedure, abridged: (§1)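 Cells were seeded at 1 × 10^6 per 100 mm dish and treated next day with 2 or 4 μM for 48 h. They were trypsinised, PBS-washed and lysed in RIPA with protease inhibitors. Equal protein was run on SDS-PAGE and transferred to PVDF. Primary antibodies were used at 1:500, with BSA 3% for blocking and antibodies for CK2α, Rb and pRb, otherwise 5% milk in TBST. HRP secondary at 1:2000, chemiluminescence detection.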
Casein kinase II subunit alpha (Homo sapiens), sequence (P68400 whole entry, looked up): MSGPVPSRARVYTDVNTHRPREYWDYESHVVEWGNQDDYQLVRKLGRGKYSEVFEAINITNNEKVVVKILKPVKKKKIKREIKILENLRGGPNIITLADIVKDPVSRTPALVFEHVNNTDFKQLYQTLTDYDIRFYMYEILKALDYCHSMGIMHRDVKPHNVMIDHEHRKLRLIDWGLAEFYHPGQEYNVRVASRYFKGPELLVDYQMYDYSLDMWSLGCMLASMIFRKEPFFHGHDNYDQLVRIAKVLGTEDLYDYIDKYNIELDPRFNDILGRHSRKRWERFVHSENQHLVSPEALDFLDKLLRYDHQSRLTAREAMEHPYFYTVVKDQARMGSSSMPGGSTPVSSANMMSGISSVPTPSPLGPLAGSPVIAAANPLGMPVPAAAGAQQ
For orientation: Immunoblotting shows a protein as a band on a membrane.

Data set [3] relates to HeLa. As to the kind of experiment: Induction of apoptosis in human HeLa cells assessed as early apoptotic cells at 4 uM after 48 hrs by Annexin V-FITC/PI double staining based flow cytometric analysis (reference value: 10.7%). It is filed as functional.
Data set [4] relates to HeLa. As to the kind of experiment: Inhibition of colony formation in human HeLa cells at 2 to 4 uM afer 1 week by crystal violet staining based assay. It is filed as functional, cell-based. Put shortly: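 Cells were grown in DMEM with 10% FBS, seeded at 1 × 10^3 cells/ml in six-well plates, incubated overnight, then exposed to 2 or 4 μM at 37 °C under 5% CO2 for one week. Colonies were fixed with 4% paraformaldehyde, stained with 0.5% crystal violet and photographed.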

The target in data set [5] is Casein kinase II subunit alpha (Homo sapiens) (UniProt P68400). As to the kind of experiment: Potency index, ratio for inhibition activity of apigenin to test compound for inhibition of CK2alpha in human SiHa cells after 48 hrs by Western blot analysis. It is filed as cell-based. Put shortly: (§2)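 Cells plated at 1 × 10^6 per 100 mm dish and treated next day for 48 h with test compound (2 or 4 μM) or apigenin (10, 20 or 40 μM). RIPA lysates with protease inhibitors; equal protein loaded for SDS-PAGE, then PVDF transfer. Blocked in 5% milk/TBST (3% BSA for CK2α); anti-SIX1 or anti-CK2α 1:500, HRP secondary 1:2000; chemiluminescent detection.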

Data set [6] deals with SiHa. Kind of data set: Cell cycle arrest in human SiHa cells assessed as accumulation at G0/G1 phase at 4 uM after 72 hrs by propidium iodide staining based flow cytometric analysis (reference value: 72.8%). It is filed as functional. The procedure, abridged: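 Cells in DMEM/10% FBS at 37 °C, 5% CO2 were given 4 μM for 24, 48 or 72 h, with DMSO as control. After trypsinization they were fixed in chilled 70% ethanol on ice for 30 min, treated with RNase A (1 mg/mL) for 30 min at room temperature, and stained with PI (20 μg/mL). At least 10 000 events were read by flow cytometry to give sub-G1, G0/G1, S and G2/M fractions; mean ± SEM.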

In data set [7] the test system is HeLa. As to the kind of experiment: Antiproliferative activity against human HeLa cells assessed as reduction in cell viability after 72 hrs by CellTiter-Glo assay. It is filed as functional, cell-based. The procedure, abridged: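 ATP-based luminescent viability readout. Cells were grown in DMEM with 10% FBS, 2 mM L-glutamine and penicillin-streptomycin at 37 °C, 5% CO2. 2 × 10^4 cells/well were seeded, then exposed the next day to 0–40 μM for 24, 48 or 72 h. % viability = 100 × treated/control. IC50 was fitted from a sigmoid dose-response curve. Run at least three times in quadruplicate; mean ± SEM.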
(In general: Cellular ATP, detected with luciferase, serves as a proxy for viable cell number.)

Data set [8] addresses T1, Homeobox protein SIX1 (Homo sapiens) (UniProt Q15475).
T1 sequence (whole entry): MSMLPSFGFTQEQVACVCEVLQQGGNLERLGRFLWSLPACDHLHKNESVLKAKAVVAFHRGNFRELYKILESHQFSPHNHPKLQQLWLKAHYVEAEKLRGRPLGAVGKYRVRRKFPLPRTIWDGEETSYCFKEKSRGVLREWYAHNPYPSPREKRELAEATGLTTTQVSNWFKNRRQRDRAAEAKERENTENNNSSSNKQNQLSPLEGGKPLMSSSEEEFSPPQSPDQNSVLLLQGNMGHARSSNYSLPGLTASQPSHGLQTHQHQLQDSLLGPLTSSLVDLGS
Kind of data set: Potency index, ratio for inhibition activity of apigenin to test compound for inhibition of SIX1 in human CaSki cells after 48 hrs by Western blot analysis. Particulars: Ca-Ski. It is filed as cell-based. The procedure, abridged:
as §2

Data set [9] concerns the target T1, Homeobox protein SIX1 (Homo sapiens). As to the kind of experiment: Potency index, ratio for inhibition activity of apigenin to test compound for inhibition of SIX1 in human C33A cells after 48 hrs by Western blot analysis. It is filed as cell-based. The note with it: C-33-A. Put shortly: as §2
A further data set concerns Keratinocyte. As to the kind of experiment: Cytotoxicity against human Keratinocytes assessed as reduction in cell viability 2 to 4 uM incubated up to 72 hrs by CellTiter-Glo assay. It is filed as cell-based.
Data set [10] concerns the target Protein E6 (Human papillomavirus 16) (UniProt P03126). As to the kind of experiment: Inhibition of Human papillomavirus type16 derived E6 in human SiHa cells assessed as increase in p53 protein expression at 2 to 4 uM after 48 hrs by Western blot analysis. It is filed as cell-based. Put shortly:
as §1

The target in data set [11] is T2, Protein E7 (Human papillomavirus 16) (UniProt P03129).
T2 sequence (whole entry): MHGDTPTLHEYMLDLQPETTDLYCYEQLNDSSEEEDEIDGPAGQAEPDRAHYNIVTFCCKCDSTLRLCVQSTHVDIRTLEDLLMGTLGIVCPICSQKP
Kind of data set: Inhibition of Human papillomavirus type16 derived E7 in human SiHa cells assessed as decrease in phosphorylation of Rb at 2 to 4 uM after 48 hrs by Western blot analysis. It is filed as cell-based. Put shortly: as §1

Data set [12] concerns the target Protein E6 (human papillomavirus 18) (UniProt P06463). Kind of data set: Inhibition of Human papillomavirus type18 derived E6 in human HeLa cells assessed as increase in p53 protein expression at 2 to 4 uM after 48 hrs by Western blot analysis. It is filed as cell-based. Put shortly: as §1
In data set [13] the test system is HeLa. Kind of data set: Induction of apoptosis in human HeLa cells assessed as late apoptotic cells at 4 uM after 48 hrs by Annexin V-FITC/PI double staining based flow cytometric analysis (reference value: 4.4%). It is filed as functional.
The subject of data set [14] is SiHa. Kind of data set: Induction of apoptosis in human SiHa cells assessed as viable cells at 4 uM after 48 hrs by Annexin V-FITC/PI double staining based flow cytometric analysis (reference value: 93.7%). It is filed as functional. The note with it: read-out: Activity.
In data set [15] the target is Casein kinase II subunit alpha (Homo sapiens) (UniProt P68400). Kind of data set: Potency index, ratio for inhibition activity of apigenin to test compound for inhibition of CK2alpha in human C33A cells after 48 hrs by Western blot analysis. It is filed as cell-based. Particulars: C-33-A. The procedure, abridged:
as §2

For data set [16], the system named is C-33-A. As to the kind of experiment: Induction of apoptosis in human C33A cells assessed as necrotic cells at 4 uM after 48 hrs by Annexin V-FITC/PI double staining based flow cytometric analysis (reference value: 1.9%). It is filed as functional.
In data set [17] the test system is SiHa. Kind of data set: Cell cycle arrest in human SiHa cells assessed as increase in accumulation at G0/G1 phase at 4 uM incubated for 48 hrs by propidium iodide staining based flow cytometric analysis. It is filed as functional. The procedure, abridged:
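Cells in DMEM with 10% FBS, 2 mM L-glutamine, pen-strep, 37 °C, 5% CO2; seeded and left overnight, then treated at 4 μM with DMSO as control. Harvested by trypsin at 24, 48 or 72 h, fixed in chilled 70% ethanol 30 min on ice, RNase A (1 mg/mL) 30 min at room temperature, PI (20 μg/mL). Flow cytometry, ≥10 000 events, G0/G1, S, G2/M fractions; mean ± SEM.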

Data set [18] is described as follows: Toxicity in po dosed rat. It is filed as organism-based. Particulars: in vivo.

Active and inactive are the calls of the source. The calls are words filed in the database; no cut-off is given here.

Protein E6 (Human papillomavirus 16), sequence (P03126 whole entry): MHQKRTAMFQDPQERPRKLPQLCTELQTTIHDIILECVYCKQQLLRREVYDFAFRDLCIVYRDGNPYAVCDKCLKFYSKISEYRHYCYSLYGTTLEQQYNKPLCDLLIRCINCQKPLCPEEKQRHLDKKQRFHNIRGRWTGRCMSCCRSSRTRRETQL
Protein E6 (human papillomavirus 18), sequence (P06463 whole entry): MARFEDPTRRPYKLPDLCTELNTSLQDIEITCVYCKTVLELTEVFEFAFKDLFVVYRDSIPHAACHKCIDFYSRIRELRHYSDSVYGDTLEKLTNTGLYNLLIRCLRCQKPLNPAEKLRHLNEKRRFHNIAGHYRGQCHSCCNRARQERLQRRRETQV

For orientation: IC50 means the concentration at which inhibition is half-maximal. A word on the LD50: it is the dose expected to kill half of the subjects tested. As for `O[C@]12C=C(c3nccc4c3[nH]c3ccccc34)[C@@H]3CCN(CCCC/C=C\CC1)C[C@@]31C[C@@H]3/C=C\CCCCN3[C@H]12` [MANZAMINE A], the viability at 4 µM amounted to 72.7% with C-33-A [1] and 66.4% in the data set with SiHa [14]. Moreover, the inhibition entry (in [2]; with HeLa [4]; in [10]; in data set [11]; in data set [12]) was “Active” throughout. For the same molecule, the Activity is given as 59% in the data set on HeLa [3]; 78.6% in the data set on SiHa [6]; “Non-Toxic” in the data set with Keratinocyte; 14.1% in the data set with HeLa [13]; 11.1% in the data set on C-33-A [16]. In addition, the Ratio in [5], in data set [8], in data set [9] and in data set [15] was 10 each time. In addition, in the data set with HeLa [7], the IC50 is 5.3 µM. Also, the “fold change (FC)” value in the data set with SiHa [17] is 1.2. For the same molecule, in [18], the median lethal dose (LD50) lay in the range of 200 to 300 mg/kg.

These data come from ChEMBL document CHEMBL4602675, “The Marine Natural Product Manzamine A Inhibits Cervical Cancer by Targeting the SIX1 Protein” (J Nat Prod, 2020).
